Source: ChEMBL document CHEMBL3102806, “1,2,4-Triazole/oxime hybrids as new strategy for nitric oxide donors: Synthesis, anti-inflammatory, ulceroginicity and antiproliferative activities” (Eur J Med Chem, 2014)

Experiments:
[1] = tested on: MDA-MB-468; assay: Growth inhibition of human MDA-MB-468 cells assessed as cell growth at 10^-5 M after 48 hrs by sulforhodamine B assay relative to control; assay type: functional; conditions: MDA-MB-468, 48 h, read-out: Activity
In short: (§1)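 NCI primary screen, one-dose format across about 60 human tumour cell lines. Single addition at 10^-5 M with 48 h incubation; SRB protein-binding dye end point read spectrophotometrically. Reported as percent growth of treated cells versus untreated controls.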

[2] = tested on: MDA-MB-231; assay: Growth inhibition of human MDA-MB-231 cells assessed as cell growth at 10^-5 M after 48 hrs by sulforhodamine B assay relative to control; assay type: functional; conditions: MDA-MB-231, 48 h, read-out: Activity; in short: as §1
[3] = tested on: CAKI-1; assay: Growth inhibition of human CAKI-1 cells assessed as cell growth at 10^-5 M after 48 hrs by sulforhodamine B assay relative to control; assay type: functional; conditions: CAKI-1, 48 h, read-out: Activity
In short: (§2)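 NCI ~60 human tumour cell line screen. Single concentration of 10^-5 M added to cultures for 48 h. End point by sulforhodamine B protein staining read spectrophotometrically. Percent growth relative to untreated control cells.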

[4] = Growth inhibition of human NCI-ADR-RES cells assessed as cell growth at 10^-5 M after 48 hrs by sulforhodamine B assay relative to control; assay type: functional; conditions: read-out: Activity; in short: as §1
[5] = tested on: HCT-116; assay: Growth inhibition of human HCT116 cells assessed as cell growth at 10^-5 M after 48 hrs by sulforhodamine B assay relative to control; assay type: functional; conditions: HCT-116, 48 h, read-out: Activity; in short: as §2
[6] = tested on: 786-0; assay: Growth inhibition of human 786-0 cells assessed as cell growth at 10^-5 M after 48 hrs by sulforhodamine B assay relative to control; assay type: functional; conditions: 786-0, 48 h, read-out: Activity; in short: as §2
[7] = tested on: HCT-15; assay: Growth inhibition of human HCT15 cells assessed as cell growth at 10^-5 M after 48 hrs by sulforhodamine B assay relative to control; assay type: functional; conditions: HCT-15, 48 h, read-out: Activity; in short: as §2
[8] = Induction of nitric oxide release in phosphate buffer at 10^-4 M at pH 7.4 after 5 hrs by Griess colorimetric method in presence of N-acetylcysteine; assay type: physicochemical; conditions: pH 7.4, 5 h, 100 µM
In short: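 Final drug concentration 10^-4 M, added from DMF into 1:1 50 mM phosphate buffer (pH 7.4)/MeOH containing 5 × 10^-4 M N-acetylcysteine, at 37 °C. Nitrite read with Griess reagent after 10 min at room temperature, absorbance at 546 nm. Calibration with sodium nitrite standards (10–80 nmol/ml). Reported as mol NO per mol, n = 4 reaction mixtures.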

[9] = tested on: TK-10; assay: Growth inhibition of human TK10 cells assessed as cell growth at 10^-5 M after 48 hrs by sulforhodamine B assay relative to control; assay type: functional; conditions: TK-10, 48 h, read-out: Activity
In short: (§3)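 NCI primary screen across about 60 human tumour cell lines. Single dose of 10^-5 M, cultures incubated 48 h, end point by sulforhodamine B protein staining read spectrophotometrically. Results are given as percent growth of treated cells relative to untreated control cells.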

[10] = tested on: A498; assay: Growth inhibition of human A498 cells assessed as cell growth at 10^-5 M after 48 hrs by sulforhodamine B assay relative to control; assay type: functional; conditions: A498, 48 h, read-out: Activity; in short: as §2
[11] = tested on: NCI-H23; assay: Growth inhibition of human NCI-H23 cells assessed as cell growth at 10^-5 M after 48 hrs by sulforhodamine B assay relative to control; assay type: functional; conditions: NCI-H23, 48 h, read-out: Activity; in short: as §1
[12] = tested on: PC-3; assay: Growth inhibition of human PC3 cells assessed as cell growth at 10^-5 M after 48 hrs by sulforhodamine B assay relative to control; assay type: functional; conditions: PC-3, 48 h, read-out: Activity; in short: as §1
[13] = tested on: SK-MEL-28; assay: Growth inhibition of human SK-MEL-28 cells assessed as cell growth at 10^-5 M after 48 hrs by sulforhodamine B assay relative to control; assay type: functional; conditions: SK-MEL-28, 48 h, read-out: Activity; in short: as §3
[14] = tested on: SK-OV-3; assay: Growth inhibition of human SKOV3 cells assessed as cell growth at 10^-5 M after 48 hrs by sulforhodamine B assay relative to control; assay type: functional; conditions: SK-OV-3, 48 h, read-out: Activity; in short: as §3
[15] = tested on: RPMI-8226; assay: Growth inhibition of human RPMI8226 cells assessed as cell growth at 10^-5 M after 48 hrs by sulforhodamine B assay relative to control; assay type: functional; conditions: RPMI-8226, 48 h, read-out: Activity; in short: as §1
[16] = tested on: SNB-19; assay: Growth inhibition of human SNB19 cells assessed as cell growth at 10^-5 M after 48 hrs by sulforhodamine B assay relative to control; assay type: functional; conditions: SNB-19, 48 h, read-out: Activity; in short: as §3
[17] = tested on: SK-MEL-2; assay: Growth inhibition of human SK-MEL-2 cells assessed as cell growth at 10^-5 M after 48 hrs by sulforhodamine B assay relative to control; assay type: functional; conditions: SK-MEL-2, 48 h, read-out: Activity; in short: as §3
[18] = tested on: OVCAR-8; assay: Growth inhibition of human OVCAR8 cells assessed as cell growth at 10^-5 M after 48 hrs by sulforhodamine B assay relative to control; assay type: functional; conditions: OVCAR-8, 48 h, read-out: Activity; in short: as §1
[19] = tested on: SK-MEL-5; assay: Growth inhibition of human SK-MEL-5 cells assessed as cell growth at 10^-5 M after 48 hrs by sulforhodamine B assay relative to control; assay type: functional; conditions: SK-MEL-5, 48 h, read-out: Activity; in short: as §3
[20] = tested on: K562; assay: Growth inhibition of human K562 cells assessed as cell growth at 10^-5 M after 48 hrs by sulforhodamine B assay relative to control; assay type: functional; conditions: K562, 48 h, read-out: Activity; in short: as §2
[21] = tested on: SW-620; assay: Growth inhibition of human SW620 cells assessed as cell growth at 10^-5 M after 48 hrs by sulforhodamine B assay relative to control; assay type: functional; conditions: SW-620, 48 h, read-out: Activity; in short: as §3
[22] = tested on: M14; assay: Growth inhibition of human M14 cells assessed as cell growth at 10^-5 M after 48 hrs by sulforhodamine B assay relative to control; assay type: functional; conditions: M14, 48 h, read-out: Activity; in short: as §1
[23] = tested on: ACHN; assay: Growth inhibition of human ACHN cells assessed as cell growth at 10^-5 M after 48 hrs by sulforhodamine B assay relative to control; assay type: functional; conditions: read-out: Activity; in short: as §2
[24] = Growth inhibition of human SF539 cells assessed as cell growth at 10^-5 M after 48 hrs by sulforhodamine B assay relative to control; assay type: functional; conditions: SF-539, 48 h, read-out: Activity; in short: as §1
[25] = tested on: SF-295; assay: Growth inhibition of human SF295 cells assessed as cell growth at 10^-5 M after 48 hrs by sulforhodamine B assay relative to control; assay type: functional; conditions: SF-295, 48 h, read-out: Activity; in short: as §1
[26] = Growth inhibition of human HOP92 cells assessed as cell growth at 10^-5 M after 48 hrs by sulforhodamine B assay relative to control; assay type: functional; conditions: HOP-92, 48 h, read-out: Activity; in short: as §2
[27] = Growth inhibition of human OVCAR5 cells assessed as cell growth at 10^-5 M after 48 hrs by sulforhodamine B assay relative to control; assay type: functional; conditions: OVCAR-5, 48 h, read-out: Activity; in short: as §1
[28] = tested on: SF-268; assay: Growth inhibition of human SF268 cells assessed as cell growth at 10^-5 M after 48 hrs by sulforhodamine B assay relative to control; assay type: functional; conditions: SF-268, 48 h, read-out: Activity; in short: as §1

SMILES | growth at 10 µM [1] [%] | growth at 10 µM [2] [%] | growth at 10 µM [3] [%] | growth at 10 µM [4] [%] | growth at 10 µM [5] [%] | growth at 10 µM [6] [%] | growth at 10 µM [7] [%] | Activity [8] [mol/mol] | growth at 10 µM [9] [%] | growth at 10 µM [10] [%] | growth at 10 µM [11] [%] | growth at 10 µM [12] [%] | growth at 10 µM [13] [%] | growth at 10 µM [14] [%] | growth at 10 µM [15] [%] | growth at 10 µM [16] [%] | growth at 10 µM [17] [%] | growth at 10 µM [18] [%] | growth at 10 µM [19] [%] | growth at 10 µM [20] [%] | further results
C/C(=N\O)c1ccc(NC(=O)CSc2nnc(-c3ccccc3)n2-c2ccccc2)cc1 | 90.4 | 20.9 | 99.9 | 39.3 | 97.5 | 92.7 | 84 | 0.14 | 73.7 | 63.7 | 76.6 | 104 | 48.6 | 80.5 | 91.2 | 45.8 | 97.7 | 90.8 | 94.5 | 95.8 | growth at 10 µM [21]: 99.8%; growth at 10 µM [22]: 100%; growth at 10 µM [23]: 85.7%; growth at 10 µM [24]: 97.2%; growth at 10 µM [25]: 52.6%; growth at 10 µM [26]: 30.1%; growth at 10 µM [27]: 84.7%; growth at 10 µM [28]: 92.2%
COc1ccc(-c2nnc(SCC(=O)Nc3ccc(/C(C)=N/O)cc3)n2-c2ccccc2)cc1OC | 78.5 | 47.9 | 87.4 | 90.6 | 69.2 | 64.5 | 98.6 | 0.35 | 41.1 | 91.8 | 68.8 | 110 | 87.3 | 4.74 | 91.6 | 75.8 | 57.6 | 42.8 | 94.6 | 105 | growth at 10 µM [21]: 115%; growth at 10 µM [22]: 89.9%; growth at 10 µM [23]: 75.5%; growth at 10 µM [24]: 43%; growth at 10 µM [25]: 39.1%; growth at 10 µM [26]: -8.56%; growth at 10 µM [27]: 97%; growth at 10 µM [28]: 30.6%
